Tests used:
Type in all cases: functional
NCI-H522 [1] = experiment: Growth inhibition of human NCI-H522 cells assessed as cell growth at 10 uM after 48 hrs by sulforhodamine B assay; settings: NCI-H522, 48 h, read-out: Activity
MCF7 = experiment: Growth inhibition of human MCF7 cells after 48 hrs by sulforhodamine B assay; settings: MCF7, 48 h
Method in brief: (§1)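 NCI 60-cell-line five-dose screen. Cells were plated at 5,000–40,000/well by doubling time and grown 24 h at 37 °C, 5% CO2. Time-zero plates were TCA-fixed. Drug from DMSO stock was tested at 0.01, 0.1, 1, 10 and 100 µM final for 48 h continuous exposure. Read-out was SRB at 515 nm. GI50 is the concentration giving 50% reduction in net protein increase versus untreated control.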

MDA-MB-231 = experiment: Growth inhibition of human MDA-MB-231 cells assessed as cell growth at 10 '-6 M after 48 hrs by sulforhodamine B assay; settings: MDA-MB-231, 48 h, read-out: Activity
HT-29 = experiment: Growth inhibition of human HT-29 cells after 48 hrs by sulforhodamine B assay; settings: HT-29, 48 h; method in brief: as §1
DU-145 = experiment: Growth inhibition of human DU145 cells assessed as cell growth at 10 '-4 M after 48 hrs by sulforhodamine B assay; settings: DU-145, 48 h, read-out: Activity
KM12 = experiment: Growth inhibition of human KM12 cells assessed as cell growth at 10 '-7 M after 48 hrs by sulforhodamine B assay; settings: KM12, 48 h, read-out: Activity
[2] = Growth inhibition of human NCI-ADR-RES cells after 48 hrs by sulforhodamine B assay; method in brief: as §1
NCI-H522 [3] = experiment: Growth inhibition of human NCI-H522 cells assessed as cell growth at 10 '-5 M after 48 hrs by sulforhodamine B assay; settings: NCI-H522, 48 h, read-out: Activity
OVCAR-8 = experiment: Growth inhibition of human OVCAR8 cells after 48 hrs by sulforhodamine B assay; settings: OVCAR-8, 48 h
NCI-H23 = experiment: Growth inhibition of human NCI-H23 cells assessed as cell growth at 10 '-4 M after 48 hrs by sulforhodamine B assay; settings: NCI-H23, 48 h, read-out: Activity
BT-549 = experiment: Growth inhibition of human BT549 cells assessed as cell growth at 10 '-5 M after 48 hrs by sulforhodamine B assay; settings: BT-549, 48 h, read-out: Activity
Method in brief: (§2)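 Percent growth at each of the five concentrations of the 48 h continuous-exposure NCI SRB screen. Drug stocks were in DMSO at 400× the top final concentration and diluted in medium with gentamicin. Growth was calculated as [(Ti-Tz)/(C-Tz)]×100 when Ti ≥ Tz, or [(Ti-Tz)/Tz]×100 when Ti < Tz. Tz plates were fixed at drug addition; untreated wells served as control. Absorbance was read at 515 nm.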

HCT-15 = experiment: Growth inhibition of human HCT15 cells assessed as cell growth at 10 '-8 M after 48 hrs by sulforhodamine B assay; settings: HCT-15, 48 h, read-out: Activity
SN12C = experiment: Growth inhibition of human SN12C cells assessed as cell growth at 10 '-6 M after 48 hrs by sulforhodamine B assay; settings: read-out: Activity
ACHN = experiment: Growth inhibition of human ACHN cells assessed as cell growth at 10 '-5 M after 48 hrs by sulforhodamine B assay; settings: read-out: Activity; method in brief: as §2
LOX IMVI = experiment: Growth inhibition of human LOXIMVI cells assessed as growth inhibition at 10 uM after 48 hrs by sulforhodamine B assay; settings: read-out: GI
SNB-19 = experiment: Growth inhibition of human SNB19 cells assessed as cell growth at 10 '-5 M after 48 hrs by sulforhodamine B assay; settings: SNB-19, 48 h, read-out: Activity
OVCAR-4 = experiment: Growth inhibition of human OVCAR4 cells after 48 hrs by sulforhodamine B assay; settings: OVCAR-4, 48 h
Method in brief: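 NCI 60-cell-line five-dose screen over 0.01, 0.1, 1, 10 and 100 µM, with 48 h continuous exposure at 37 °C and 5% CO2 after 24 h pre-incubation (5,000–40,000 cells/well). Cells were TCA-fixed (10% final for adherent, 16% for suspension), stained with SRB and read at 515 nm. GI50 was solved from [(Ti−Tz)/(C−Tz)]×100 = 50 against time-zero plates.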

T47D = experiment: Growth inhibition of human T47D cells assessed as growth inhibition at 10 uM after 48 hrs by sulforhodamine B assay; settings: read-out: GI
SF-295 = experiment: Growth inhibition of human SF295 cells assessed as cell growth at 10 '-5 M after 48 hrs by sulforhodamine B assay; settings: SF-295, 48 h, read-out: Activity
PC-3 = experiment: Growth inhibition of human PC3 cells assessed as cell growth at 10 '-6 M after 48 hrs by sulforhodamine B assay; settings: PC-3, 48 h, read-out: Activity
[4] = Growth inhibition of human […] cells after 48 hrs by sulforhodamine B assay
Method in brief: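 NCI 60-cell-line five-dose screen at 0.01, 0.1, 1, 10 and 100 µM final. Cells were plated at 5,000–40,000/well and grown 24 h at 37 °C, 5% CO2, then exposed to drug continuously for 48 h. Adherent cells were fixed with cold TCA (10% final) and stained with SRB; absorbance read at 515 nm. GI50 is the concentration where [(Ti-Tz)/(C-Tz)]×100 = 50, with Tz plates fixed at drug addition.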

[5] = Growth inhibition of human HCC2998 cells assessed as cell growth at 10 '-5 M after 48 hrs by sulforhodamine B assay; settings: HCC 2998, 48 h, read-out: Activity
K562 = experiment: Growth inhibition of human K562 cells assessed as cell growth at 10 '-4 M after 48 hrs by sulforhodamine B assay; settings: K562, 48 h, read-out: Activity
SF-539 = experiment: Growth inhibition of human SF539 cells assessed as cell growth at 10 '-8 M after 48 hrs by sulforhodamine B assay; settings: SF-539, 48 h, read-out: Activity
OVCAR-3 = experiment: Growth inhibition of human OVCAR3 cells assessed as cell growth at 10 '-4 M after 48 hrs by sulforhodamine B assay; settings: OVCAR-3, 48 h, read-out: Activity
[6] = read-out: LD50 (the source's name)

## Cc1nn(-c2ccc(Cl)cc2)c(=O)n1CCN1CCOCC1
NCI-H522 [1]
  growth at 10 µM: 69%

## Cc1cc(=O)oc2cc(OCCn3c(C)nn(-c4ccc(Cl)cc4)c3=O)ccc12
MCF7
  GI50: 2700 nM
  TGI: > 1000 nM
MCF7; [6]
  CC50: > 1000 nM
MDA-MB-231
  growth at 1 µM: 66%
HT-29
  GI50: 3820 nM
  TGI: > 1000 nM
HT-29; [6]
  CC50: > 1000 nM
DU-145
  growth at 100 µM: 10%
KM12
  growth at 0.1 µM: 105%
[2]
  GI50: 1640 nM
  TGI: > 1000 nM
[2]; [6]
  CC50: > 1000 nM
NCI-H522 [3]
  growth at 10 µM: 24%
OVCAR-8
  GI50: 5170 nM
  TGI: > 1000 nM
OVCAR-8; [6]
  CC50: > 1000 nM
NCI-H23
  growth at 100 µM: 19%
BT-549
  growth at 10 µM: 64%
HCT-15
  growth at 0.01 µM: 98%
SN12C
  growth at 1 µM: 82%
ACHN
  growth at 10 µM: 35%
LOX IMVI
  inhibition of growth at 10 µM: 52%
SNB-19
  growth at 10 µM: 39%
OVCAR-4
  GI50: 2680 nM
OVCAR-4; [6]
  CC50: > 1000 nM
T47D
  inhibition of growth at 10 µM: 52.6%
SF-295
  growth at 10 µM: 39%
PC-3
  growth at 1 µM: 74%
[4]
  GI50: 5700 nM
  TGI: > 1000 nM
[4]; [6]
  CC50: > 1000 nM
[5]
  growth at 10 µM: 29%
K562
  growth at 100 µM: 12%
SF-539
  growth at 0.01 µM: 102%
OVCAR-3
  growth at 100 µM: -29%

From ChEMBL document CHEMBL2346664, “Synthesis, characterization and in vitro anticancer evaluation of novel 1,2,4-triazolin-3-one derivatives” (2013)
